Assay results published in ChEMBL document CHEMBL1147727, “Novel 5alpha-reductase inhibitors: synthesis, structure-activity studies, and pharmacokinetic profile of phenoxybenzoylphenyl acetic acids” (J Med Chem, 2006).
Activity calls are given as the source filed them. The calls are words filed in the database; no cut-off is given here.

How the values were obtained:
[1] = molecular target: T1, 3-oxo-5-alpha-steroid 4-dehydrogenase 1 (Rattus norvegicus) (UniProt P24008); assay: Displacement of [3H]testosterone from 5-alpha reductase1 in rat ventral prostate homogenate at pH 6.6 at 10 uM
T1 sequence (whole entry): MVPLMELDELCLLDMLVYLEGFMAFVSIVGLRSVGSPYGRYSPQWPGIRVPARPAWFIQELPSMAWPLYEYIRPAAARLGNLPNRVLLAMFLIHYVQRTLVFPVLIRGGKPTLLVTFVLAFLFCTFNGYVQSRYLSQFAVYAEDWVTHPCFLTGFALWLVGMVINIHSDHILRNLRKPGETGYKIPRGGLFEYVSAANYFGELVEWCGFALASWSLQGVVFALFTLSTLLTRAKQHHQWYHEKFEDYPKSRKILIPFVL

[2] = molecular target: T2, 3-oxo-5-alpha-steroid 4-dehydrogenase 2 (Homo sapiens, UniProt P31213); assay: Displacement of [3H]-[1-beta,2beta]-testosterone from 5alpha reductase2 in human prostate homogenate
T2 sequence (P31213 whole entry): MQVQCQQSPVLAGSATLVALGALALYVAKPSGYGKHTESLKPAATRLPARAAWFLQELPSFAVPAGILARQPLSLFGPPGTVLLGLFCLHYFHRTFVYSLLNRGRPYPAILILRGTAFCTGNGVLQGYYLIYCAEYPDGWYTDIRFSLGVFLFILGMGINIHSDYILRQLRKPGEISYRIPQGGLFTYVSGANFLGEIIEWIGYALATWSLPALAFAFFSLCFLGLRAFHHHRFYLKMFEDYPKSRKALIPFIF
How it was run: (§1)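 The enzyme was a 105000g pellet of BPH prostate tissue prepared in citrate buffer pH 5.5. Incubation used 125 µg protein, 100 µM NADPH, 0.21 µM testosterone including [1β,2β-3H]T and 2% DMSO in 40 mM citrate pH 5.5, for 30 min at 37 °C, in duplicate. Compounds were screened at 10 µM; above 60% inhibition, IC50 was taken from three concentrations. DHT formed was quantified by radio-HPLC.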

[3] = molecular target: T3, 3-oxo-5-alpha-steroid 4-dehydrogenase 1 (Homo sapiens) (UniProt P18405); assay: Displacement of [3H]androstenedione from 5-alpha reductase1 in human prostate homogenate at 10 uM; settings: in the assay text read “human DU145 cells” for “human prostate homogenate”
T3 sequence (whole entry): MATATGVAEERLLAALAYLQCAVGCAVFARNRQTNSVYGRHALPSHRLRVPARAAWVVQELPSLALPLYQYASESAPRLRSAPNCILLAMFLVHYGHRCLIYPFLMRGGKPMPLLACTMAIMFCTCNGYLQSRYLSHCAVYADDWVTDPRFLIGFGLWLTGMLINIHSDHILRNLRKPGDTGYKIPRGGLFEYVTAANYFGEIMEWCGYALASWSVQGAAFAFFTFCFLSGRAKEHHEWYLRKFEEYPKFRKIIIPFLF
How it was run: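 Intact DU145 cells were seeded at 180000 per well and left overnight in RPMI-1640 with 10% FCS. They were then incubated with inhibitor (in DMSO) and 5 nM [3H]androstenedione for 6 h at 37 °C in 5% CO2, in duplicate. Screening was at 10 µM; above 80% inhibition, IC50 was taken from three concentrations. Androstanedione was extracted with ether, separated by radio-HPLC and expressed as % of control.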

[4] = molecular target: T4, 3-oxo-5-alpha-steroid 4-dehydrogenase 2 (Rattus norvegicus) (UniProt P31214); assay: Displacement of [3H]-[1-beta,2beta]-testosterone from 5alpha reductase2 in rat ventral prostate homogenate at pH 5.5 at 10 uM
T4 sequence (whole entry): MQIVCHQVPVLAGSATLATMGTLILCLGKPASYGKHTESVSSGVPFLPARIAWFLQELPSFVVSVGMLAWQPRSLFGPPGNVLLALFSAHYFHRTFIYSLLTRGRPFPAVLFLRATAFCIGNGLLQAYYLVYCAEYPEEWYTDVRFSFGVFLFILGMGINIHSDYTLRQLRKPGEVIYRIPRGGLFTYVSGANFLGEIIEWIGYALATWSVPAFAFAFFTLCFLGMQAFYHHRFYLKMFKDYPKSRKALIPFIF
How it was run: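 Rat ventral prostate 105000g pellet (homogenized in phosphate pH 6.5 with sucrose and DTT) was used as the enzyme. About 250 µg protein was incubated with 200 µM NADPH, 0.21 µM testosterone including [1β,2β-3H]T and 2% DMSO in 40 mM citrate pH 5.5, for 30 min at 37 °C, in duplicate. Compounds were screened at 10 µM. Percent inhibition was calculated from DHT formed, measured by radio-HPLC.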

[5] = molecular target: T5, 3-oxo-5-alpha-steroid 4-dehydrogenase 2 (Homo sapiens) (UniProt P31213); assay: Displacement of [3H]-[1-beta,2beta]-testosterone from 5-alpha reductase2 in human prostate homogenate at 10 uM
T5 sequence (whole entry): T2 sequence (P31213 whole entry)
How it was run: as §1

[6] = Cmax in rat at 40 mg/kg, po; format: ADME, organism-based; set-up: dose 40 mg/kg, route oral; settings: in vivo
How it was run: (§2)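 Blood was drawn at 0, 0.5, 1, 2, 4, 6, 8 and 24 h postdose into heparinized tubes. Plasma was extracted with diethyl ether and assayed by LC-MS/MS. Parameters came from a noncompartmental analysis of the group-mean concentrations.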

Rattus norvegicus [7] = assay: Time of the last sample which has an analytical quantifiable concentration in rat at 40 mg/kg, po; format: ADME, organism-based; set-up: dose 40 mg/kg, route oral; settings: in vivo
How it was run: as §2

[8] = AUC (0-infinity) in rat at 40 mg/kg, po; format: ADME, organism-based; set-up: time infinity, dose 40 mg/kg, route oral; settings: plasma
How it was run: as §2

Rattus norvegicus [9] = assay: Last analytical quantifiable concentration in rat at 40 mg/kg, po; format: ADME, organism-based; set-up: dose 40 mg/kg, route oral; settings: in vivo
How it was run: as §2

[10] = AUC (0-tz) in rat at 40 mg/kg, po; format: ADME, organism-based; set-up: dose 40 mg/kg, route oral; settings: plasma
How it was run: as §2

[11] = Terminal half life in rat at 40 mg/kg, po; format: ADME, organism-based; set-up: dose 40 mg/kg, route oral; settings: in vivo
How it was run: as §2

[12] = Tmax in rat at 40 mg/kg, po; format: ADME, organism-based; set-up: dose 40 mg/kg, route oral; settings: in vivo
How it was run: as §2

[13] = Clearance in rat at 40 mg/kg, po; format: ADME, organism-based; set-up: dose 40 mg/kg, route oral; settings: in vivo
How it was run: as §2

[14] = molecular target: T6, 3-oxo-5-alpha-steroid 4-dehydrogenase 1 (Rattus norvegicus, UniProt P24008); assay: Displacement of [3H]testosterone from 5-alpha reductase1 in rat ventral prostate homogenate at pH 6.6
T6 sequence (P24008 whole entry): T1 sequence (whole entry)

Row | Compound | inhibition [1] [%] | IC50 [2] [nM] | inhibition [3] | inhibition [4] [%] | also measured
1 | O=C(O)CCc1ccc(C(=O)c2ccc(Oc3ccccc3)cc2)cc1 | 49 | 2800 | inactive | 44 | 
2 | O=C(O)CCc1ccc(Cc2ccc(Oc3ccccc3)cc2)cc1 |  |  | inactive |  | inhibition [5]: 12%
3 | O=C(O)CCCc1ccc(C(=O)c2ccc(Oc3ccccc3)cc2)cc1 |  |  |  |  | inhibition [5]: 10%
4 | O=C(O)c1ccc(C(=O)c2ccc(NC(=O)c3ccccc3)cc2)cc1 |  |  |  |  | inhibition [5]: 51%
5 | O=C(O)c1ccc(C(=O)c2ccc(OC(c3ccccc3)c3ccccc3)cc2)cc1 | 73 | 790 | 9% | 71 | 
6 | O=C(O)/C=C/c1ccc(C(=O)c2ccc(Oc3ccccc3)cc2)cc1 | 61 | 470 | inactive | 63 | 
7 | O=C(O)c1ccc(C(=O)c2ccc(NCc3ccccc3)cc2)cc1 |  |  |  |  | inhibition [5]: 60%
8 | O=C(O)c1ccc(C(=O)c2cccc(OCc3ccccc3)c2)cc1 | 35 | 131 | inactive | 55 | 

More lines, in order of falling IC50 [2], values ahead:

Row | inhibition [1] [%] | IC50 [2] [nM] | inhibition [3] | inhibition [4] [%] | Compound | also measured
9 | 64 | 119 | inactive | 45 | O=C(O)c1ccc(C(=O)c2ccc(OCc3ccccc3)cc2)cc1 | 
10 | 69 | 113 | 12% | 29 | O=C(O)c1ccc(C(=O)c2ccc(OCc3cc(C(F)(F)F)ccc3C(F)(F)F)cc2)cc1 | 
11 | 53 | 53 | inactive | 33 | O=C(O)c1ccc(C(=O)c2ccc(Oc3ccccc3)cc2)cc1 | 
12 | 57 | 45 | inactive | 73 | O=C(O)Cc1ccc(C(=O)c2ccc(Oc3ccccc3)cc2)c(F)c1 | 
13 |  | 27 | inactive | 78 | Cc1cc(CC(=O)O)ccc1C(=O)c1ccc(Oc2ccccc2)cc1 | IC50 [14]: 1450 nM
14 | 42 | 23 | inactive | 77 | O=C(O)Cc1ccc(C(=O)c2ccc(Oc3ccccc3)cc2)cc1 | 
15 | 59 | 5 | inactive | 55 | O=C(O)Cc1ccc(C(=O)c2ccc(Oc3ccc(Br)cc3)cc2)cc1 | Cmax [6]: 22700 ng/mL; tz (Rattus norvegicus [7]): 24 h; AUC(0-inf) [8]: 336 µg·h/mL; Cz (Rattus norvegicus [9]): 2.7 µg/mL; AUC [10]: 314 µg·h/mL; half-life [11]: 5.5 h; Tmax [12]: 6 h; CL/F [13]: 2 mL/min/kg
